The values below come from ChEMBL document CHEMBL1123412, “Thiopurine methyltransferase: structure-activity relationships for benzoic acid inhibitors and thiophenol substrates” (J Med Chem, 1986).

What all share (format): tissue-based
Substrate in data set [1]: Fc1ccc(S)cc1
Nature of the data set: (§1) Apparent binding constant for purified human kidney TPMT. An outline of the steps: (§2)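 Enzyme purified >300-fold from human kidney (100000g supernatant, ammonium sulfate, DEAE-A25, Sephadex G-100). The thiophenol replaced 6-MP as methyl acceptor, with 25 μM [14C-methyl]AdoMet at pH 6.7 and 37 °C for 30 min. Stopped with borate pH 10, extracted, scintillation counted. Five or more concentrations near Km in triplicate, at least twice. Apparent Km by Wilkinson method, averaged.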

Substrate in data set [2]: COc1ccc(S)cc1
The data set is described as §1. The procedure, abridged:
as §2

Substrate in data set [3]: O=[N+]([O-])c1ccc(S)cc1
The description is as §1. The procedure, abridged: as §2

Substrate in data set [4]: O=C(O)c1ccccc1S
The description is as §1. An outline of the steps: as §2

Substrate in data set [5]: CC(=O)Nc1ccc(S)cc1
Described as §1. An outline of the steps: as §2

Substrate in data set [6]: Cc1ccc(S)cc1
The data set is described as §1. An outline of the steps: as §2

Substrate in data set [7]: Sc1ccc(Cl)cc1
Described as §1. The procedure, abridged: as §2

Substrate in data set [8]: Sc1ccccc1
Described as §1. An outline of the steps: as §2

Substrate in data set [9]: Sc1ccccc1Br
The data set is described as §1. An outline of the steps:
as §2

Substrate in data set [10]: Sc1ccc(Br)cc1
Described as §1. The procedure, abridged:
as §2

Substrate in data set [11]: COc1ccccc1S
The description is as §1. An outline of the steps: as §2

Substrate in data set [12]: Sc1cccc(Cl)c1
Described as §1. The procedure, abridged: as §2

Substrate in data set [13]: Nc1ccccc1S
The data set is described as §1. The procedure, abridged: as §2

Substrate in data set [14]: COc1cccc(S)c1
The data set is described as §1. An outline of the steps: as §2

What is called Km is the substrate concentration at which the rate is half of its maximum.

B1: Thiopurine S-methyltransferase (Homo sapiens), P51580 (protein)
chain: MDGTRTSLDIEEYSDTEVQKNQVLTLEEWQDKWVNGKTAFHQEQGHQLLKKHLDTFLKGKSGLRVFFPLCGKAVEMKWFADRGHSVVGVEISELGIQEFFTEQNLSYSEEPITEIPGTKVFKSSSGNISLYCCSIFDLPRTNIGKFDMIWDRGALVAINPGDRKCYADTMFSLLGKKFQYLLCVLSYDPTKHPGPPFYVPHAEIERLFGKICNIRCLEKVDAFEERHKSWGIDCLFEKLYLLTEK
As to B1, the Km turned out to be 5.6 µM in data set [1]; 3.2 µM in data set [2]; 6.5 µM in data set [3]; 7.8 µM in data set [4]; 2.1 µM in [5]; 5.9 µM in data set [6]. Also, the Michaelis-Menten constant (Km) in [7] worked out at 3.6 µM; in data set [8] it was 3.9 µM; in data set [9], 0.8 µM; in data set [10], 4.8 µM; in [11] it was 2.6 µM; in data set [12] it was 2.4 µM. In addition, the Km in data set [13] worked out at 2.5 µM; in data set [14], 2.1 µM.
